Measurements reported in ChEMBL document CHEMBL1153722, “Design, synthesis, and characterization of peptide-based rab geranylgeranyl transferase inhibitors” (J Med Chem, 2009).
One block for each molecule: values may come before it. Activity calls are given as the source filed them. The rule behind the calls is not given here. Square brackets hold non-standard residues; d marks the D form. Peptide text beside a SMILES is read from it. * marks the point of attachment. Hydrocinnamoyl = O=C(CCc1ccccc1)*; NMeF = CN[C@@H](Cc1ccccc1)C(=O)O; Undecanoyl = CCCCCCCCCCC(=O)*; Piperidide = C1CCN(*)CC1; Cbz = O=C(OCc1ccccc1)*; NHOH = ON*

Tests used:
[1] = Inhibition of rat recombinant Rab geranylgeranyltransferase iin presence of canine Rab7 and rat REP1 by NBD-FPP based continuous fluorimetric assay
In short: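 Continuous fluorometric assay in 96/384-well format: 3 μM Rab7, 3 μM REP1, 9 μM NBD-FPP and 400 nM RabGGTase, with or without inhibitor. IC50 was calculated from three independent measurements.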

[2] = biological target: geranylgeranyltransferase type-I (Rattus norvegicus); assay: Inhibition of rat recombinant GGTase-1 by SDS-PAGE end point assay
[3] = biological target: protein farnesyltransferase (Rattus norvegicus); assay: Inhibition of rat recombinant FTase by SDS-PAGE end point assay
[4] = Inhibition of rat recombinant Rab geranylgeranyltransferase by SDS-PAGE end point assay
In short: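 End-point transfer of fluorescent prenyl analogues (NBD-GPP or NBD-FPP) to protein substrates was run for 10 min at varied inhibitor concentrations. Substrates were GST-KiRas for FTase, GST-RhoA for GGTase-I and Rab7 for RabGGTase. Reactions were quenched with SDS sample buffer and run on SDS-PAGE. Fluorescent bands were quantified by densitometry.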

[5] = tested on: COS-7 (Chlorocebus aethiops); assay: Inhibition of recombinant Rab geranylgeranyltransferase expressed in COS-7 cells assessed as inhibition of geranylgeranylation of EYFP-Rab7 protein at 10 to 100 uM by Western blot relative to compactin
[6] = tested on: COS-7 (Chlorocebus aethiops); assay: Inhibition of recombinant Rab geranylgeranyltransferase expressed in COS-7 cells assessed as inhibition of geranylgeranylation of EYFP-Rab7 protein by Western blot; parameters: concentration or dose not given beside the values; details: dose or concentration not given here
[7] = Displacement of Mant-FPP from rat recombinant Rab geranylgeranyltransferase by co-titration based fluorescence assay
In short: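 RabGGTase was titrated into 300 nM Mant-FPP at several fixed inhibitor concentrations. Apparent Kd of Mant-FPP was obtained at each inhibitor level by quadratic fitting. Linear versus hyperbolic dependence of apparent Kd on inhibitor concentration was taken as competitive versus partially competitive binding.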

[8] = organism: Rattus norvegicus; assay: Displacement of NBD-FPP from rat recombinant Rab geranylgeranyltransferase by fluorescence titration
In short: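 Displacement titration: 400 nM NBD-FPP was pre-equilibrated with 550 nM RabGGTase. Inhibitor was added stepwise in 1 or 5 μM increments while NBD fluorescence was monitored. The end point was controlled by a final addition of GGPP to 4 μM.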

[9] = organism: Rattus norvegicus; assay: Inhibition of rat recombinant Rab geranylgeranyltransferase at 100 uM in presence of canine Rab7 and rat REP1 NBD-FPP based continuous fluorimetric assay
In short: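 Continuous fluorometric assay in 96/384-well format: 3 μM Rab7, 3 μM REP1, 9 μM NBD-FPP and 400 nM RabGGTase, with or without inhibitor. […] IC50 was calculated from three independent measurements.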

SMILES: CCCCCCCCCCC(=O)N[C@@H](Cc1c[nH]cn1)C(=O)N[C@@H](Cc1c[nH]cn1)C(=O)N[C@@H](Cc1ccc(O)cc1)C(=O)NCCCCN
IC50 [1]: 5.2 µM

SMILES: CN(C(=O)[C@H](Cc1cnc[nH]1)NC(=O)OCc1ccccc1)[C@@H](Cc1ccccc1)C(=O)N[C@@H](Cc1ccc(O)cc1)C(=O)NO
Activity [5]: Dose-dependent effect | inhibition [6]: 70% | Ki [7]: 14.5 µM | Activity [8]: Active

SMILES: CCCCCCCCCCC(=O)N[C@@H](Cc1cnc[nH]1)C(=O)N[C@@H](Cc1c[nH]cn1)C(=O)N[C@@H](Cc1ccc(O)cc1)C(=O)N(C)CCc1ccccn1
Activity [5]: Dose-dependent effect | inhibition [6]: 70% | IC50 [4]: 10 µM | Ki [7]: 1.1 µM | Activity [8]: Dose-dependent effect

SMILES: CCCCC(=O)N[C@@H](Cc1c[nH]cn1)C(=O)N[C@@H](Cc1ccccc1)C(=O)N[C@@H](Cc1ccc(O)cc1)CN(C)CCc1ccccn1
IC50 [1]: > 100 µM

SMILES: O=C(CNC(=O)c1coc(-c2ccccc2)n1)N[C@@H](Cc1ccccc1)C(=O)N[C@@H](Cc1c[nH]cn1)C(=O)O
IC50 [1]: 45 µM

SMILES: O=C(O)C(O)(Cc1cccnc1)P(=O)(O)O (centres undefined)
Activity [5]: Dose-dependent effect | inhibition [6]: 70%

SMILES: O=C(CNC(=O)c1csc(-c2cccs2)n1)N[C@@H](Cc1ccccc1)C(=O)N[C@@H](Cc1cn(C(c2ccccc2)(c2ccccc2)c2ccccc2)cn1)C(=O)O
IC50 [1]: 36 µM

SMILES: O=C(CNC(=O)c1coc(-c2ccccc2)n1)N[C@@H](Cc1ccccc1)C(=O)N[C@@H](Cc1cn(Cc2ccccc2)cn1)C(=O)O
IC50 [1]: > 50 µM

SMILES: O=C(CNC(=O)[C@H](Cc1c[nH]cn1)NC(=O)c1coc(-c2ccccc2)n1)N[C@@H](Cc1ccccc1)C(=O)O
IC50 [1]: > 50 µM

SMILES: Cc1nc(C(=O)NCC(=O)N[C@@H](Cc2ccccc2)C(=O)N[C@@H](Cc2cn(C(c3ccccc3)(c3ccccc3)c3ccccc3)cn2)C(=O)O)c(C)o1
IC50 [1]: 46 µM

SMILES: Cc1nc(C(=O)NCC(=O)N[C@@H](Cc2ccccc2)C(=O)N[C@@H](Cc2c[nH]cn2)C(=O)O)c(C)o1
IC50 [1]: > 50 µM

SMILES: CCCCCCCCCCC(=O)N[C@@H](Cc1c[nH]cn1)C(=O)N[C@@H](Cc1c[nH]cn1)C(=O)N[C@@H](Cc1ccc(O)cc1)C(=O)NCCc1ccccn1
inhibition [9]: 80% | IC50 [1]: > 100 µM

SMILES: O=C(CNC(=O)c1csc(-c2cccnc2)n1)N[C@@H](Cc1ccccc1)C(=O)N[C@@H](Cc1c[nH]cn1)C(=O)O
IC50 [1]: > 50 µM

SMILES: O=C(CNC(=O)[C@H](Cc1cn(C(c2ccccc2)(c2ccccc2)c2ccccc2)cn1)NC(=O)c1coc(-c2ccccc2)n1)N[C@@H](Cc1c[nH]cn1)C(=O)O
inhibition [9]: 86% | IC50 [1]: 38 µM | IC50 [2]: 2.6 µM | IC50 [3]: 14 µM | IC50 [4]: 41 µM

SMILES: O=C(CNC(=O)c1csc(-c2cccs2)n1)N[C@@H](Cc1ccccc1)C(=O)N[C@@H](Cc1c[nH]cn1)C(=O)O
IC50 [1]: 41 µM

SMILES: O=C(CNC(=O)[C@H](Cc1cn(C(c2ccccc2)(c2ccccc2)c2ccccc2)cn1)NC(=O)c1coc(-c2ccccc2)n1)N[C@@H](Cc1ccccc1)C(=O)O
IC50 [1]: 30 µM

SMILES: CN(C(=O)[C@H](Cc1cnc[nH]1)NC(=O)OCc1ccccc1)[C@@H](Cc1ccccc1)C(=O)N[C@@H](Cc1c[nH]c2ccccc12)C(=O)NO (Cbz-His-[NMeF]-Trp-{NHOH})
Activity [5]: Dose-dependent effect | inhibition [6]: 70%

SMILES: CC(C)(C)OC(=O)n1cnc(C[C@H](NC(=O)[C@H](Cc2ccccc2)NC(=O)CNC(=O)c2coc(-c3ccccc3)n2)C(=O)O)c1
IC50 [1]: > 50 µM

SMILES: O=C(CNC(=O)[C@H](Cc1c[nH]cn1)NC(=O)c1coc(-c2ccccc2)n1)N[C@@H](Cc1c[nH]cn1)C(=O)O
IC50 [1]: > 50 µM

SMILES: O=C(CNC(=O)c1csc(-c2cccnc2)n1)N[C@@H](Cc1ccccc1)C(=O)N[C@@H](Cc1cn(C(c2ccccc2)(c2ccccc2)c2ccccc2)cn1)C(=O)O
IC50 [1]: 37 µM

SMILES: CCCCCCCCCCC(=O)N[C@@H](Cc1c[nH]cn1)C(=O)N[C@@H](Cc1ccccc1)C(=O)N[C@@H](Cc1ccc(O)cc1)C(=O)N(C)CCc1ccccn1
Activity [5]: Dose-dependent effect | inhibition [6]: 70% | IC50 [4]: 2.8 µM | Ki [7]: 5.4 µM

SMILES: CCCCCCCCCCCCCC(=O)OC[C@H](NC(=O)[C@@H](NC(=O)[C@H](CCCCNC(=O)c1coc(-c2ccccc2)n1)NC(=O)c1coc(-c2ccccc2)n1)[C@H](C)O)C(=O)O
inhibition [9]: 54%

SMILES: O=C(N[C@@H](CO)C(=O)N[C@@H](Cc1ccccc1)C(=O)N[C@@H](CO)C(=O)Nc1ccc(N2CCOCC2)cc1)C(Br)C(Br)c1ccc(F)cc1 (some centres undefined)
inhibition [9]: 70%

SMILES: O=C(CCc1ccccc1)N[C@@H](CO)C(=O)N[C@@H](Cc1ccccc1)C(=O)N[C@@H](CO)C(=O)N1CCCCC1 (Hydrocinnamoyl-Ser-Phe-Ser-Piperidide)
inhibition [9]: 62%

SMILES: O=C(/C=C/c1ccc(F)cc1)N[C@@H](CO)C(=O)N[C@@H](Cc1ccccc1)C(=O)N[C@@H](CO)C(=O)Nc1ccc(N2CCOCC2)cc1
inhibition [9]: 79%

Continued by falling IC50 [1], values first:

IC50 [1]: 26 µM
SMILES: CCCCCCCCCCCCCCC(=O)N[C@@H](Cc1c[nH]cn1)C(=O)N[C@@H](Cc1ccccc1)C(=O)N[C@@H](Cc1ccc(O)cc1)CN(C)CCc1ccccn1

IC50 [1]: 25 µM | IC50 [2]: 5.6 µM | IC50 [3]: 3.4 µM | IC50 [4]: 31 µM
SMILES: O=C(CNC(=O)c1coc(-c2ccccc2)n1)N[C@@H](Cc1ccccc1)C(=O)N[C@@H](Cc1cn(C(c2ccccc2)(c2ccccc2)c2ccccc2)cn1)C(=O)O

IC50 [1]: 24 µM
SMILES: CCCCCCCCCCCOc1ccc(C(=O)N[C@@H](Cc2c[nH]cn2)C(=O)N[C@@H](Cc2c[nH]cn2)C(=O)N[C@@H](Cc2c[nH]cn2)C(=O)NCCCCN)cc1

IC50 [1]: 22.7 µM
SMILES: CN(C(=O)[C@@H](Cc1c[nH]cn1)NC(=O)/C=C/c1ccc(-c2ccccc2)cc1)[C@H](CN[C@@H](Cc1ccc(O)cc1)C(=O)O)Cc1ccc(O)cc1

IC50 [1]: 22.7 µM | Ki [7]: 4.5 µM | Activity [8]: Active
SMILES: CN(C(=O)[C@@H](Cc1c[nH]cn1)NC(=O)OCc1ccccc1)[C@@H](Cc1ccccc1)C(=O)N[C@@H](Cc1ccc(O)cc1)C(=O)O

IC50 [1]: 19.3 µM
SMILES: CN(C(=O)[C@H](Cc1c[nH]cn1)NC(=O)OCc1ccccc1OCc1ccccc1)[C@H](CN[C@@H](Cc1ccccc1)C(=O)O)Cc1ccc(O)cc1

IC50 [1]: 19.1 µM
SMILES: CCCCCc1ccc(CCC(=O)N[C@H](Cc2ccc(O)cc2)C(=O)N[C@@H](Cc2ccc(O)cc2)C(=O)N[C@@H](C[Si]2(C)CCCCC2)C(=O)O)cc1

IC50 [1]: 19 µM
SMILES: CCCCCc1ccc(CCC(=O)N[C@H](Cc2c[nH]cn2)C(=O)N(C)[C@H](CN[C@@H](Cc2ccccc2)C(=O)O)Cc2ccccc2)cc1

IC50 [1]: 15.6 µM
SMILES: CN(C(=O)[C@@H](Cc1c[nH]cn1)NC(=O)OCc1ccccc1OCc1ccccc1)[C@H](CN[C@@H](Cc1ccccc1)C(=O)O)Cc1ccc(O)cc1

IC50 [1]: 15.2 µM
SMILES: CCC/C=C\c1ccccc1/C=C/C(=O)N[C@H](Cc1c[nH]cn1)C(=O)N(C)[C@H](CN[C@H](Cc1ccccc1)C(=O)O)Cc1ccc(O)cc1

IC50 [1]: 13.6 µM
SMILES: CN(C(=O)[C@H](Cc1c[nH]cn1)NC(=O)OCc1ccccc1)[C@@H](Cc1ccccc1)C(=O)N[C@H](Cc1ccc(O)cc1)C(=O)NO

inhibition [9]: 7% | IC50 [1]: 12.3 µM
SMILES: CCCCCCCCCCCOc1ccc(C(=O)N[C@@H](Cc2c[nH]cn2)C(=O)N[C@@H](Cc2ccc(O)cc2)C(=O)N[C@@H](Cc2ccccc2)C(=O)NCCCn2ccnc2)cc1

IC50 [1]: 12.1 µM
SMILES: CCCCCCCCCCCOc1ccc(C(=O)N[C@@H](Cc2c[nH]cn2)C(=O)N[C@@H](Cc2c[nH]cn2)C(=O)N[C@@H](Cc2c[nH]cn2)C(=O)N(C)CCc2ccccn2)cc1

IC50 [1]: 11.6 µM
SMILES: CCCCCCCCCCCOc1ccc(C(=O)N[C@@H](Cc2ccc(O)cc2)C(=O)N[C@@H](Cc2ccc(O)cc2)C(=O)N[C@@H](Cc2ccc(O)cc2)C(=O)NCCCCN)cc1

IC50 [1]: 11 µM
SMILES: CCCCCc1ccc(CCC(=O)N[C@H](Cc2ccc(O)cc2)C(=O)N[C@@H](Cc2ccc(O)cc2)C(=O)N[C@@H](Cc2ccccc2)C(=O)O)cc1

IC50 [1]: 7.1 µM
SMILES: CCCCCCCCCCC(=O)N[C@@H](Cc1ccc(O)cc1)C(=O)N[C@@H](Cc1c[nH]cn1)C(=O)N[C@@H](Cc1ccc(O)cc1)C(=O)NCCCCN

IC50 [1]: 3.9 µM
SMILES: CCCCCCCCCCC(=O)N[C@@H](Cc1ccc(O)cc1)C(=O)N[C@@H](Cc1c[nH]cn1)C(=O)N[C@@H](Cc1ccc(O)cc1)C(=O)OC (Undecanoyl-Tyr-His-Tyr-OMe)

IC50 [1]: 2.8 µM | IC50 [2]: 97 µM | IC50 [3]: 98 µM | IC50 [4]: 8.8 µM
SMILES: CCCCCCCC(=O)N[C@@H](Cc1c[nH]cn1)C(=O)N[C@@H](Cc1ccccc1)C(=O)N[C@@H](Cc1ccc(O)cc1)CN(C)CCc1ccccn1
